Where “and” joins values, the source holds several entries; their conditions need not be identical. Equal entries are not always repeated. Where two headings read alike, the source gives them in different places.
How the values were obtained:
[1] = test system: TbT1 (P1-type nucleoside transporter); experiment: [3H]-thymidine transport in bloodstream forms; assay type: cell-based, Trypanosoma brucei brucei; conditions: for effect on [3H]-thymidine transport (in words): bloodstream forms
[2] = test system: T. b. brucei bloodstream forms; experiment: Uptake of other radiolabeled pyrimidines by wild-type bloodstream forms; assay type: cell-based, Trypanosoma brucei brucei; conditions: over 15 min; 2.5 μM [3H]-2′-deoxycytidine, 0.25 μM [3H]-cytosine, 1 μM [3H]-thymine
TbU1 = conditions: procyclic forms (PCF), ref De Koning and Jarvis (1998), Papageorgiou et al. (2005), Gudin et al. (2006), cited from earlier work; for Ki: read-out: Ki, U1; for Ki / Ki, U1: NE = no effect on uptake at concentration indicated
[3] = test system: T. b. brucei bloodstream forms strain 427 WT; experiment: Alamar blue drug sensitivity assay, wild-type; assay type: cell-based, Trypanosoma brucei brucei; conditions: for EC50: Trypanosoma brucei
Procedure, shortened: (§1)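 Bloodstream-form T. b. brucei s427 grown in HMI-9 with 10% FBS at 37°C under 5% CO2. Resistant lines were made by months of stepwise-increasing exposure to the analog, then cloned by limiting dilution. Viability was read by resazurin (Alamar blue) reduction. Thymidine rescue was tested by adding 100 μM thymidine.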

5FURes T. b. brucei = experiment: Alamar blue drug sensitivity assay, 5FURes; assay type: cell-based, Trypanosoma brucei brucei; conditions: for EC50: Trypanosoma brucei, read-out: EC50, 5FURes, Mean; for RF, 5FURes: resistance factor: IC50(resistant clone)/IC50(WT)
Procedure, shortened: as §1

5FOARes T. b. brucei = experiment: Alamar blue drug sensitivity assay, 5FOARes; assay type: cell-based, Trypanosoma brucei brucei; conditions: for EC50: Trypanosoma brucei, read-out: EC50, 5FOARes, Mean; for RF, 5FOARes: resistance factor: IC50(resistant clone)/IC50(WT)
Procedure, shortened: as §1

5F-2′dURes T. b. brucei = experiment: Alamar blue drug sensitivity assay, 5F-2′dURes; assay type: cell-based, Trypanosoma brucei brucei; conditions: for EC50: Trypanosoma brucei, read-out: EC50, 5F-2′dURes, Mean; for RF, 5F-2′dURes: resistance factor: IC50(resistant clone)/IC50(WT)
Procedure, shortened: as §1

5F-2′dURes cells = experiment: Metabolomic analysis of treated 5F-2′dURes cells; assay type: cell-based, Trypanosoma brucei brucei; conditions: 100 μM, 8 hours
[4] = test system: DNA of T. brucei bloodstream forms; experiment: Incorporation into DNA; assay type: cell-based, Trypanosoma brucei brucei; conditions: 100 μM, 12 hours; natural deoxynucleotides 500-5000-fold above detection limit
Procedure, shortened: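 Bloodstream forms were exposed to 100 μM test compound for 12 h (37°C, 5% CO2), with untreated parallel controls. DNA was extracted by SDS/RNase A lysis overnight at 37°C and phenol/chloroform, then digested with 1000 units exonuclease III at 37°C for 48 h. The digest was mixed 1:3 with acetonitrile, centrifuged, and the supernatant analysed by HILIC–high-resolution LC-MS.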

[5] = test system: variant surface glycoprotein; experiment: Effect on glycosylation / variant surface glycoprotein content; assay type: cell-based, Trypanosoma brucei brucei; conditions: 100 μM
TbU2 = conditions: read-out: Ki, U2; procyclic forms (PCF); ref De Koning and Jarvis (1998), Papageorgiou et al. (2005), Gudin et al. (2006); cited from earlier work
[6] = test system: P1-type nucleoside transporter; experiment: [3H]-inosine uptake in bloodstream forms; assay type: cell-based, Trypanosoma brucei brucei
Procedure, shortened: (§2)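 Log-phase cells were washed into HEPES/bicarbonate glucose buffer (pH 7.3) at 1 × 10^8/ml and mixed with an equal volume of [3H]-permeant, with or without unlabeled competitor, at ambient temperature. Uptake was stopped with ice-cold buffer containing saturating unlabeled permeant, then cells were spun through oil. Counts were corrected for nonspecific binding and Km, Vmax and Ki obtained by curve fitting. Runs were in triplicate. Thymidine: 10 μM label, 15 min. Orotic acid: 10 min.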

TbU3 uracil transporter = experiment: [3H]-uracil transport in bloodstream forms; assay type: cell-based, Trypanosoma brucei brucei; conditions: for Km: read-out: Km, U3, bloodstream forms (BSF), Km of the permeant itself
TbU3 [7] = experiment: [3H]-uridine transport in bloodstream forms; assay type: cell-based, Trypanosoma brucei brucei; conditions: 2.5 μM [3H]-uridine
5-FURes T. b. brucei = experiment: Pyrimidine transport in 5-FURes bloodstream forms; assay type: cell-based, Trypanosoma brucei brucei
[8] = test system: s427WT T. b. brucei bloodstream forms; experiment: Kinetic parameters of pyrimidine transport in wild-type bloodstream forms; assay type: cell-based, Trypanosoma brucei brucei; conditions: [3H]-permeant; strain s427WT
Procedure, shortened: as §2

[9] = test system: T. b. brucei bloodstream forms; experiment: [3H]-orotic acid uptake, wild-type bloodstream forms; assay type: cell-based, Trypanosoma brucei brucei
5-FOARes trypanosomes = experiment: [3H]-orotic acid uptake, 5-FOARes versus wild-type; assay type: cell-based, Trypanosoma brucei brucei; conditions: over 10 min; two experiments
Procedure, shortened: as §2

5F-2′dURes trypanosomes = experiment: [3H]-thymidine uptake in 5F-2′dURes; assay type: cell-based, Trypanosoma brucei brucei
Procedure, shortened: as §2

TbU3 [10] = experiment: [3H]-2′deoxyuridine transport in bloodstream forms; assay type: cell-based, Trypanosoma brucei brucei
[11] = read-out: EC50, WT, Mean, Alamar blue assay, wild-type sensitive control strain

SMILES | effect on [3H]-thymidine transport (in words) [1] | Ki, U1 (TbU1) | EC50 [3, 11] | EC50 (5FURes T. b. brucei) | RF, 5FURes (5FURes T. b. brucei) | EC50 (5FOARes T. b. brucei) | RF, 5FOARes (5FOARes T. b. brucei) | EC50 (5F-2′dURes T. b. brucei) | RF, 5F-2′dURes (5F-2′dURes T. b. brucei) | Km [8] | Vmax [8] | other results
Cc1c[nH]c(=O)[nH]c1=O [Thymine] | little or no effect | – | – | – | – | – | – | – | – | – | – | accumulation of radiolabeled permeant (in words) [2]: did not detectably accumulate; Ki (TbU1): > 1000 µM
Nc1cc[nH]c(=O)n1 [Cytosine] | – | NE, 1000 | – | – | – | – | – | – | – | – | – | accumulation of radiolabeled permeant (in words) [2]: did not detectably accumulate
O=c1cn[nH]c(=O)[nH]1 [6-Azauracil] | – | – | 958 µM | 157 µM | 0.16 | 1390 µM | 1.4 | 1100 µM | 1.2 | – | – | Ki (TbU1): ~1000 µM
O=c1[nH]c(=O)n([C@H]2C[C@H](O)[C@@H](CO)O2)cc1F [5Fl-2’-dUrd, 5-fluoro-2′-deoxyuridine] | – | – | 5.2 µM | 3.2 µM | 0.61 | 31 µM | 5.9 | 4300 µM | 825 | – | – | EC50 ([3]; wild-type, thymidine-free HMI-9 with 100 μM thymidine added): 18.6 ± 3 µM; EC50 ([3]; wild-type, thymidine-free version of HMI-9): 0.77 ± 0.3 µM; reduction of sensitivity by addition of 100 μM thymidine ([3]; wild-type): 24 fold; reduction of sensitivity by addition of 100 μM thymidine (5F-2′dURes T. b. brucei; 5F-2′dURes cells): > 600 fold; increase in dUMP in treated 5F-2′dURes cells relative to untreated wild-type cells (5F-2′dURes cells): two-fold; 5F-dUMP in DNA digest [4]: No 5F-dUMP was detected; changes in variant surface glycoprotein content [5]: no detectable changes
Nc1ccn([C@@H]2O[C@H](CO)[C@@H](O)[C@H]2O)c(=O)n1 [Cytidine] | little or no effect | NE, 1000 | – | – | – | – | – | – | – | – | – | Ki (TbU2): 0.057 ± 0.019 µM
O=c1[nH]cnc2c1ncn2[C@@H]1O[C@H](CO)[C@@H](O)[C@H]1O [Inosine] | – | NE, 1000 | – | – | – | – | – | – | – | – | – | Km ([6]; read-out: Km of inosine uptake, n = 3): 0.89 ± 0.15 µM
O=c1ccn([C@@H]2O[C@H](CO)[C@@H](O)[C@H]2O)c(=O)[nH]1 [Uridine] | – | – | – | – | – | – | – | – | – | 9500 ± 2700 µM | 16 ± 4 pmol (10^7 cells)^−1s^−1 | inhibition of [3H]-uracil uptake (TbU3 uracil transporter; 10 mM of the nucleoside, 0.15 μM [3H]-uracil): ~ 50%; Km (TbU3 uracil transporter): 9500 ± 2700 µM; rate of [3H]-uridine transport (TbU3 [7]; 0-30 min): 0.0043 ± 0.0003 pmol(10^7 cells)^−1s^−1; Ki (5-FURes T. b. brucei; read-out: Ki for [3H]-uracil transport in 5-FURes, n = 3): ~10000 µM; Ki (TbU1): 33 ± 5 µM
Nc1ccn([C@H]2C[C@H](O)[C@@H](CO)O2)c(=O)n1 [2′-deoxycytidine] | – | – | – | – | – | – | – | – | – | – | – | accumulation of radiolabeled permeant (in words) [2]: just detectable accumulation
Nc1nc(=O)n([C@H]2C[C@H](O)[C@@H](CO)O2)cc1F [5Fl-2’-Ctd, 5-fluoro-2′-deoxycytidine] | – | – | 49.4 µM | 55 µM | 1.1 | 126 µM | 2.6 | > 5000 µM | >100 | – | – | reduction of sensitivity by addition of 100 μM thymidine ([3]; wild-type): 78 fold
O=C(O)c1[nH]c(=O)[nH]c(=O)c1F [5-Fluoroorotic acid, 5-fluoroorotic acid] | – | – | 14.1 µM | 98 µM | 6.9 | 1180 µM | 83 | 13.3 µM | 0.94 | – | – | –
O=C(O)c1cc(=O)[nH]c(=O)[nH]1 [Orotic acid] | little or no effect | – | – | – | – | – | – | – | – | – | – | uptake rate as fraction of the transport rate of [3H]-uracil and [3H]-5-FU [9]: ≤ 1%; reduction of [3H]-orotic acid uptake in 5-FOARes relative to wild-type (5-FOARes trypanosomes): 68.1% and 62.8%
O=c1[nH]cnc2nc[nH]c12 [Hypoxanthine] | – | NE, 1000 | – | – | – | – | – | – | – | – | – | Ki, U3 (TbU3 uracil transporter): NE, 1000
O=c1[nH]cc(F)c(=O)[nH]1 [5-Fluorouracil, 5-fluorouracil] | little or no effect | – | 35.9 µM | 4710 µM | 131 | 448 µM | 13 | 76.1 µM | 2.1 | 2.5 ± 0.01 µM | 0.27 ± 0.02 pmol (10^7 cells)^−1s^−1 | reduction of [3H]-5-FU transport in 5-FURes relative to wild-type (5-FURes T. b. brucei; 0.5 μM [3H]-5-FU, n = 3): 76% ± 6; Km (5-FURes T. b. brucei; [3H]-permeant, strain 5-FURes): 2.3 ± 0.4 µM; Ki (TbU1): 3 ± 0.8 µM
O=c1cc[nH]c(=O)[nH]1 [Uracil] | failing to reach 50% inhibition even at 2.5 mM | – | – | – | – | – | – | – | – | 1.5 ± 0.3 µM | 0.27 ± 0.05 pmol (10^7 cells)^−1s^−1 | reduction of [3H]-uracil transport by unlabeled uracil (TbU3 uracil transporter; 0.15 μM [3H]-uracil, 1 mM unlabeled uracil): > 97%; rate of [3H]-uracil transport (TbU3 uracil transporter; 0.15 μM [3H]-uracil, linear for at least 120 s): 0.034 ± 0.002 pmol (10^7 cells)^−1s^−1; Vmax of uracil transport (TbU3 uracil transporter; mean of six triplicate experiments): 0.14 ± 0.03 pmol × 10^7 cells^−1 × s^−1; Km (TbU3 uracil transporter): 0.54 ± 0.11 µM; Ki (TbU3 [7]; read-out: Ki for inhibition of [3H]-uridine uptake, n = 3): 1.6 ± 0.2 µM; Km (5-FURes T. b. brucei; [3H]-permeant, strain 5-FURes): 0.66 ± 0.15 µM; Vmax (5-FURes T. b. brucei; [3H]-permeant, strain 5-FURes): 0.16 ± 0.02 pmol (10^7 cells)^−1s^−1; Km (TbU1; read-out: Km, U1, bold entry): 0.46 ± 0.09 µM
Cc1cn([C@H]2C[C@H](O)[C@@H](CO)O2)c(=O)[nH]c1=O [Thymidine] | – | NE, 1000 | – | – | – | – | – | – | – | 1240 ± 310 µM | 0.067 ± 0.008 pmol (10^7 cells)^−1s^−1 | rate of [3H]-thymidine transport ([1]; 10 μM thymidine, 5-30 min): 0.0015 ± 0.0003 pmol(10^7 cells)^−1s^−1; Km ([1]; read-out: Km, T1, bloodstream forms (BSF)): 1240 ± 310 µM; Ki ([6]; read-out: Ki for inhibition of inosine uptake, monophasic, n = 4): 214 ± 51 µM; increase in thymidine affinity relative to wild-type (5F-2′dURes trypanosomes): > 50 fold; increase in transport efficiency relative to wild-type (5F-2′dURes trypanosomes): six-fold; Vmax of [3H]-thymidine uptake (5F-2′dURes trypanosomes; 10 μM [3H]-thymidine): 0.013 ± 0.002 pmol(10^7 cells)^−1s^−1; Km (5F-2′dURes trypanosomes; read-out: Km of [3H]-thymidine uptake, 10 μM [3H]-thymidine): 22 ± 3 µM; Ki (TbU2): 0.38 ± 0.07 µM
O=c1ccn([C@H]2C[C@H](O)[C@@H](CO)O2)c(=O)[nH]1 [2’Deoxyuridine, 2′-deoxyuridine] | – | – | – | – | – | – | – | – | – | 810 ± 310 µM | 1.3 ± 0.7 pmol (10^7 cells)^−1s^−1 | Km (TbU3 uracil transporter): 810 ± 130 µM; rate of [3H]-2′deoxyuridine uptake (TbU3 [10]; 0.5 μM [3H]-2′deoxyuridine): 0.00045 pmol (10^7 cells)^−1s^−1; rate of [3H]-2′deoxyuridine transport (TbU3 [10]; 5 μM [3H]-2′deoxyuridine, linear over 4 min): 0.0051 ± 0.0003 pmol/10^7 cells/s; inhibition of [3H]-2′deoxyuridine transport by unlabeled 2′-deoxyuridine (TbU3 [10]; 5 μM label, 2.5 mM unlabeled): 76%
